Experiment [1] has as its system Streptococcus pneumoniae. As to the kind of experiment: Antibacterial activity against penicillin-, constitutive MLS-resistant Streptococcus pneumoniae PU 11 by broth microdilution method. It counts as functional. Put shortly: (§1)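 MIC by broth microdilution following CLSI (2010) recommendations, using clinical isolates identified by 16S rDNA sequencing and labelled by genotype and phenotype. S. aureus ATCC 29213 and S. pneumoniae ATCC 49619 were run as control strains, and azithromycin, clarithromycin and 3-OH-clarithromycin were tested as reference agents.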

Experiment [2] relates to Streptococcus pneumoniae. As to the kind of experiment: Antibacterial activity against penicillin-susceptible, constitutive MLS-resistant Streptococcus pneumoniae PU 27 by broth microdilution method. It counts as functional. The method, boiled down: as §1
Experiment [3] deals with Staphylococcus hominis. Kind of experiment: Antibacterial activity against methicillin-resistant, coagulase-negative, inducible MLS-resistant Staphylococcus hominis E3 by broth microdilution method. It counts as functional. The method, boiled down:
as §1

Experiment [4] concerns Staphylococcus haemolyticus. As to the kind of experiment: Antibacterial activity against methicillin-resistant, coagulase-negative, constitutive MLS-resistant Staphylococcus haemolyticus PU 19 by broth microdilution method. It counts as functional. The method, boiled down: as §1
The subject of experiment [5] is Staphylococcus aureus. Kind of experiment: Antibacterial activity against erythromycin-susceptible Staphylococcus aureus ATCC 29213 by broth microdilution method. It counts as functional. Put shortly: (§2)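 MIC read by broth microdilution following CLSI (2010) guidance. The clinical isolates were identified by 16S rDNA sequencing and labelled by genotype and phenotype. S. aureus ATCC 29213 and S. pneumoniae ATCC 49619 were the control strains. Azithromycin, clarithromycin and 3-OH-clarithromycin were run as reference compounds.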

The subject of experiment [6] is Streptococcus pneumoniae. As to the kind of experiment: Antibacterial activity against efflux,penicillin-susceptible Streptococcus pneumoniae PU 09 by broth microdilution method. The format is functional. The method, boiled down:
as §2

For experiment [7], the system named is Staphylococcus epidermidis. Kind of experiment: Ratio of MIC for azithromycin to compound for methicillin-susceptible, inducible MLS-resistant Staphylococcus epidermidis E1 by broth microdilution method. It counts as functional.
Experiment [8] concerns Streptococcus pyogenes. Kind of experiment: Antibacterial activity against constitutive MLS-resistant Streptococcus pyogenes A 2 by broth microdilution method. The format is functional. The method, boiled down:
as §1

In experiment [9] the test system is Staphylococcus aureus. Kind of experiment: Antibacterial activity against methicillin-susceptible, inducible MLS-resistant Staphylococcus aureus PU 64 by broth microdilution method. It counts as functional. The method, boiled down: as §1
Experiment [10] has as its system Staphylococcus aureus. Kind of experiment: Antibacterial activity against methicillin-, inducible MLS-resistant Staphylococcus aureus PU 32 by broth microdilution method.
Experiment [11] deals with Staphylococcus epidermidis. As to the kind of experiment: Antibacterial activity against methicillin-resistant, constitutive MLS-resistant Staphylococcus epidermidis E2 by broth microdilution method. It counts as functional. The method, boiled down:
as §1

Experiment [12] concerns Streptococcus pneumoniae. Kind of experiment: Antibacterial activity against erythromycin-susceptible Streptococcus pneumoniae ATCC 49619 by broth microdilution method. The format is functional. Put shortly:
as §2

Experiment [13] relates to Staphylococcus aureus. Kind of experiment: Antibacterial activity against methicillin-, constitutive MLS-resistant […] by broth microdilution method. It counts as functional. Put shortly:
as §1

Experiment [14] deals with Staphylococcus epidermidis. Kind of experiment: Antibacterial activity against methicillin-susceptible, inducible MLS-resistant Staphylococcus epidermidis E1 by broth microdilution method. The format is functional. Put shortly: as §1
The subject of experiment [15] is Staphylococcus epidermidis. Kind of experiment: Ratio of MIC for clarithromycin to compound for methicillin-susceptible, inducible MLS-resistant Staphylococcus epidermidis E1 by broth microdilution method. The format is functional.
The subject of experiment [16] is Streptococcus pyogenes. Kind of experiment: Antibacterial activity against erythromycin-susceptible Streptococcus pyogenes A 3 by broth microdilution method. The format is functional. The method, boiled down:
as §2

The test system of experiment [17] is Streptococcus dysgalactiae. Kind of experiment: Antibacterial activity against efflux, erythromycin-resistant Streptococcus dysgalactiae A 1 by broth microdilution method. It counts as functional. The method, boiled down:
as §1

In experiment [18] the test system is Staphylococcus hominis. As to the kind of experiment: Ratio of MIC for azithromycin to compound for methicillin-resistant, coagulase-negative, inducible MLS-resistant Staphylococcus hominis E3 by broth microdilution method. It counts as functional. Put shortly: (§3)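 MICs of the test compounds and of the reference macrolides (azithromycin, clarithromycin) were determined side by side by broth microdilution following CLSI (2010). The clinical isolates were identified by 16S rDNA sequencing and labelled by genotype and phenotype. S. aureus ATCC 29213 and S. pneumoniae ATCC 49619 served as control strains.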

Experiment [19] has as its system Staphylococcus hominis. Kind of experiment: Ratio of MIC for clarithromycin to compound for methicillin-resistant, coagulase-negative, inducible MLS-resistant Staphylococcus hominis E3 by broth microdilution method. The format is functional. Put shortly: as §3
In experiment [20] the test system is Streptococcus dysgalactiae. As to the kind of experiment: Ratio of MIC for clarithromycin to compound for efflux, erythromycin-resistant Streptococcus dysgalactiae A 1 by broth microdilution method. It counts as functional. Put shortly: as §3
Experiment [21] deals with Streptococcus pneumoniae. As to the kind of experiment: Ratio of MIC for azithromycin to compound for efflux,penicillin-susceptible Streptococcus pneumoniae PU 09 by broth microdilution method. It counts as functional. Put shortly: as §3
Experiment [22] relates to Streptococcus pneumoniae. As to the kind of experiment: Ratio of MIC for clarithromycin to compound for efflux,penicillin-susceptible Streptococcus pneumoniae PU 09 by broth microdilution method. It counts as functional. Put shortly: as §3
Experiment [23] relates to Staphylococcus aureus. Kind of experiment: Antibacterial activity against methicillin-, inducible MLS-resistant […] by broth microdilution method. It counts as functional. The method, boiled down: as §1
Experiment [24] deals with Streptococcus dysgalactiae. Kind of experiment: Ratio of MIC for azithromycin to compound for efflux, erythromycin-resistant Streptococcus dysgalactiae A 1 by broth microdilution method. It counts as functional. The method, boiled down:
as §3

≈ marks a conversion by molar mass, not a printed value.

Turning to `CC[C@H]1OC(=O)[C@H](C)[C@@H](OCCCc2cncnc2)[C@H](C)[C@@H](O[C@@H]2O[C@H](C)C[C@H](N(C)C)[C@H]2O)[C@](C)(OC)C[C@@H](C)/C(=N\O)[C@H](C)[C@@H](O)[C@]1(C)O`, the MIC in the experiment with Streptococcus pneumoniae [1] was over 256 mg/L; in the experiment with Streptococcus pneumoniae [2] it was 64 mg/L (≈ 88.3 µM); in the experiment on Staphylococcus hominis [3], over 256 mg/L; in experiment [4] it was over 256 mg/L; in the experiment on Staphylococcus aureus [5], 8 mg/L (≈ 11 µM); in the experiment on Streptococcus pneumoniae [6] it was 2 mg/L (≈ 2.76 µM). Further, the MIC is over 256 mg/L against Streptococcus pyogenes [8]; 8 mg/L (≈ 11 µM) with Staphylococcus aureus [9]; 8 mg/L (≈ 11 µM) against Staphylococcus aureus [10]; over 256 mg/L in [11]; 1 mg/L (≈ 1.38 µM) with Streptococcus pneumoniae [12]; over 256 mg/L with Staphylococcus aureus [13]. For the same molecule, the MIC in experiment [14] was found to be 16 mg/L (≈ 22.1 µM); in the experiment with Streptococcus pyogenes [16], 0.5 mg/L (≈ 0.69 µM); in experiment [17], 2 mg/L (≈ 2.76 µM). Further, the Ratio in [7] and in experiment [15] was over 16 each time.
In the case of `CC[C@H]1OC(=O)[C@H](C)[C@@H](O/C=C\Cc2cncnc2)[C@H](C)[C@@H](O[C@@H]2O[C@H](C)C[C@H](N(C)C)[C@H]2O)[C@](C)(OC)C[C@@H](C)C(=O)[C@H](C)[C@@H](O)[C@]1(C)O`, the MIC with Streptococcus pneumoniae [1] was over 256 mg/L; against Streptococcus pneumoniae [2], 32 mg/L (≈ 45.2 µM); in the experiment with Staphylococcus hominis [3] it was 8 mg/L (≈ 11.3 µM); in experiment [4], over 256 mg/L; against Staphylococcus aureus [5], 8 mg/L (≈ 11.3 µM); in the experiment on Streptococcus pneumoniae [6], 1 mg/L (≈ 1.41 µM). Also, the MIC is over 256 mg/L against Streptococcus pyogenes [8]; 8 mg/L (≈ 11.3 µM) against Staphylococcus aureus [9]; 4 mg/L (≈ 5.65 µM) against Staphylococcus aureus [10]; over 256 mg/L in experiment [11]; 1 mg/L (≈ 1.41 µM) against Streptococcus pneumoniae [12]; over 256 mg/L in the experiment on Staphylococcus aureus [13]. For the same molecule, the MIC (in experiment [14]; with Streptococcus pyogenes [16]; in [17]) was 4 mg/L (≈ 5.65 µM) throughout. The Ratio in [7] and in experiment [15] was over 16 throughout.
Turning to `CC[C@H]1OC(=O)[C@H](C)[C@@H](O/C=C\Cc2cncnc2)[C@H](C)[C@@H](O[C@@H]2O[C@H](C)C[C@H](N(C)C)[C@H]2O)[C@](C)(OC)C[C@@H](C)/C(=N\O)[C@H](C)[C@H]2OC(=O)O[C@@]21C`, the Ratio is reported as 1024 in the experiment with Staphylococcus hominis [18]; 1024 with Staphylococcus hominis [19]; 32 in [20]; 32 in the experiment with Streptococcus pneumoniae [21]; 32 with Streptococcus pneumoniae [22]; 1024 in [7]. Moreover, the Ratio in experiment [15] is 1024; in experiment [24] it was 32. Moreover, the minimal inhibitory concentration (MIC) in the experiment on Streptococcus pneumoniae [1] is over 256 mg/L; in the experiment on Streptococcus pneumoniae [2], 1 mg/L (≈ 1.34 µM); against Staphylococcus hominis [3], 0.25 mg/L (≈ 0.334 µM); in [4], over 256 mg/L; against Staphylococcus aureus [5], 0.5 mg/L (≈ 0.668 µM); in the experiment on Streptococcus pneumoniae [6], 0.125 mg/L (≈ 0.167 µM). Moreover, the MIC against Streptococcus pyogenes [8] was over 256 mg/L; against Staphylococcus aureus [9] it was 0.25 mg/L (≈ 0.334 µM); against Staphylococcus aureus [23], 0.25 mg/L (≈ 0.334 µM); in [11] it was over 256 mg/L; against Streptococcus pneumoniae [12], 0.032 mg/L (≈ 0.0427 µM); in the experiment on Staphylococcus aureus [13], over 256 mg/L. The MIC in [14] came out at 0.25 mg/L (≈ 0.334 µM); against Streptococcus pyogenes [16], 0.016 mg/L (≈ 0.0214 µM); in [17], 0.125 mg/L (≈ 0.167 µM).
